The data set in a line: Toxicity liver stage against HepG2, at 10uM. The conditions noted are these: human, HepG2-A16-CD81EGFP cells; read-out: INHIBITION
The format is cell-based. Also noted: test concentration 10 uM, cell line HepG2-A16-CD81EGFP. A digest of the protocol:
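Uninfected HepG2-A16-CD81EGFP cells, 3 × 10^3 per well, 1536-well, plated on prespotted compound at 10 μM final, parasite-free screening media added to match infected plates; puromycin 10 μM positive, DMSO 0.5% negative; run in parallel with 48 h PbLuc assay at 37 °C, 5% CO2; viability by CellTiter-Glo luminescence, normalized to controls.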

SMILES strings stand for the structures.

Among the data in ChEMBL document CHEMBL4513216, “Probing the Open Global Health Chemical Diversity Library for Multistage-Active Starting Points for Next-Generation Antimalarials” (ACS Infect Dis, 2020) are cytotoxicity values, retold here.

For the compound `CN(C)C(=O)CC1CC2(CCN(CC3CC3)CC2)Oc2ccccc21` (configuration not stated), the cytotoxicity at 10 µM was -3.51%.
As for `CCCc1n[nH]c(C2CN(C(=O)CCn3ccccc3=O)CCO2)n1` (configuration not stated), the cytotoxicity at 10 µM is -0.438%.
In the case of `N[C@H]1CN(C(=O)c2ccc3[nH]c(=O)c(=O)[nH]c3c2)C[C@@H]1c1ccccc1`, the cytotoxicity at 10 µM came out at 2.19%.
Then `CC(C)N(C)C(=O)C1CCN(Cc2cnc3ccccn23)CC1`, with 27.5%.
Take `CCOCCCn1c(NC(=O)c2ccnc(C)n2)nc2ccccc21`: the cytotoxicity at 10 µM is -21.1%.
With `Cc1nc(C(=O)NCCS(=O)(=O)N2CCCC2)cs1` the figure was 13.4%; with `O=c1ccc(-n2ccnc2)nn1CCNS(=O)(=O)c1ccc(Cl)s1`, -1.36%.
Consider `CC1CN(c2ncnc3c2cnn3C)CCN1c1nccs1` (configuration not stated), for which the cytotoxicity at 10 µM worked out at 7.04%.
Regarding `Cc1ncsc1C(=O)N1CC(C)Sc2ccccc21` (configuration not stated), the cytotoxicity at 10 µM is -0.663%.
As to `Cn1cccc1C(=O)NCc1cn2c(n1)CN(C(=O)c1ccsc1)CC2`, the cytotoxicity at 10 µM is -112%.
With `Cc1cccc2nc(CSCC(=O)Nc3nnc(C(C)C)s3)cc(=O)n12`, the cytotoxicity at 10 µM was -3.95%.
With `CNC(=O)c1cc2c(nc1NCC(C)C)CCN(S(=O)(=O)N(C)C)CC2` the figure was -151%; with `Cc1cnc(CN2CCC(N(C)Cc3noc(C4CC4)n3)C2)o1` (configuration not stated), -12.6%; with `CCCOc1ccccc1NCC(=O)Nc1ccc(CC)cc1`, 6.37%.
Then `CNC(=O)c1cccnc1NCCOc1ccc(CC#N)cc1`, with -1.53%.
As to `CCn1ncc(CN2CCCC(n3c(=O)oc4ccccc43)C2)c1C` (configuration not stated), the cytotoxicity at 10 µM was 1.83%.
For `Cc1ccc(CNc2ccccc2SCCC(N)=O)s1`, the cytotoxicity at 10 µM was 10.6%.
Regarding `CN(C(=O)C(c1c(F)cccc1Cl)N(C)C)c1nccs1` (configuration not stated), the cytotoxicity at 10 µM was -58%.
As to `COc1cccc(CN2CCCC2c2cccc(F)c2)c1OC` (configuration not stated), the cytotoxicity at 10 µM amounted to 6.01%.
As for `Cn1nc2c(cc1=O)CN(Cc1coc(-c3cccs3)n1)CC2`, the cytotoxicity at 10 µM was -11.1%.
With `CS(=O)(=O)N1CCCC12CCCN(C(=O)c1ccno1)C2` (configuration not stated), the cytotoxicity at 10 µM is -172%.
With `Cc1nc(CN2CCCC(N(C)c3ccc(C#N)cn3)C2)no1` (configuration not stated) the figure was -6.76%.
Consider `Cn1cc(CN2CC[C@H]3[C@H]2CC(=O)N3Cc2ccncc2)cn1`, for which the cytotoxicity at 10 µM is -5.87%.
On to `Cc1cc(N2CCc3c(nc(C(C)C)n3C)C2)nc(N)n1`, for which the cytotoxicity at 10 µM is -6.79%.
Then `COC(=O)c1ccoc1CN(C)Cc1ccccc1`, with 3.3%; and `CCCc1n[nH]c(C2CN(CCNC3CCCCC3)CCO2)n1` (configuration not stated), with 2.75%.
For the compound `O=C([C@H]1CCCO1)N1CCC2(CC1)CNCc1ccccc12`, the cytotoxicity at 10 µM was -2.57%.
With `Cn1cc(NC(=O)c2cccc(C(F)(F)F)c2)c(=O)n(C)c1=O` the figure was 0.49%.
Turning to `CN(C)C(=O)N1CCc2ccc(=O)[nH]c2CC1`, the cytotoxicity at 10 µM amounted to 5.39%.
With `c1coc(-c2nc3c(c(NCc4n[nH]c5c4CCC5)n2)CCNCC3)c1` the figure was -3.36%; with `CCNC(=O)CS(=O)(=O)NC1CCC(C)CC1` (configuration not stated), -4.57%; with `c1cc(COC[C@H]2CCC[C@]23CNCCO3)ccn1`, -99.1%.
For `Cc1cc(N2CCCCCC2)n2nc(C)c(C)c2n1`, the cytotoxicity at 10 µM was -6.23%.
Turning to `CCN(C)C[C@@H]1CN(C(=O)NC2CCCCC2)C[C@@H]1CO`, the cytotoxicity at 10 µM is -1.53%.
Then `COC(=O)N1CCc2ccccc2C1C(=O)NCC(F)(F)F` (configuration not stated), with -2.96%; and `COc1cccc(CC(=O)N2CCCC(n3nc(C)cc3C)C2)c1` (configuration not stated), with 0.441%.
On to `CNC(=O)[C@H]1C[C@H]2CN(Cc3cccc(C)c3)C[C@@H]1O2`, for which the cytotoxicity at 10 µM worked out at 8.97%.
With `Cn1ncc2c1CCCC2NCc1cc(Br)cs1` (configuration not stated) the figure was -0.481%; with `CCn1c(C)cc(C(=O)NCc2cccc(NS(C)(=O)=O)c2)c1C`, -2.6%.
With `Cc1cc(C)c2c(c1)C(NCc1c(C)nn(C)c1N(C)C)CCO2` (configuration not stated), the cytotoxicity at 10 µM was -4.07%.
For `CN(C)C[C@@H]1C[C@@H]2CN(c3ncc(F)cn3)CC[C@@H]2N1C`, the cytotoxicity at 10 µM turned out to be 4.53%.
As to `CCc1nnc(CN(CC)C(=O)C2CCC(=O)N(C3CCCC3)C2)o1` (configuration not stated), the cytotoxicity at 10 µM came to 2.01%.
Then `Cc1nc(COc2nc(C(C)C)no2)cs1`, with 11.5%; and `O=C(c1ccncc1F)N1CCN(CC2CC2)c2ncccc2C1`, with 6.48%.
`O=c1[nH][nH]cc1-c1ccnc(NCCc2cccnc2)n1`: the cytotoxicity at 10 µM is -8.86%.
As to `COCc1ccc(CN2CCC(O)(Cn3ccc4ncccc43)CC2)o1`, the cytotoxicity at 10 µM is 4.45%.
Then `Cc1cccc2c1nc1n2[C@@H](CNC(=O)CCC(=O)O)COC1`, with -4.83%; and `CCOC(=O)COc1ccc(C(C)=O)c(O)c1`, with -19.3%; and `CN(Cc1ccsc1)C(=O)CN1CCOC(Cn2cncn2)C1` (configuration not stated), with -1.14%.
Consider `CCn1nc2c(cc1=O)CN(CC(=O)Nc1nccs1)CC2`, for which the cytotoxicity at 10 µM was -4.74%.
Consider `CC(=O)NCC1CCN(C(=O)NCCc2ccc3c(c2)OCO3)CC1`, for which the cytotoxicity at 10 µM was -5.22%.
With `Cn1nc(C2CN(C(=O)c3ccncc3)C2)c2nccnc21`, the cytotoxicity at 10 µM was -8.8%.
`CCn1ncc(CN2CCC(c3ncc(Cl)cc3S(C)(=O)=O)CC2)c1C`: the cytotoxicity at 10 µM was found to be 3.5%.
In the case of `CCc1cnc(CN2CCC(N(Cc3noc(CC)n3)C(C)=O)C2)o1` (configuration not stated), the cytotoxicity at 10 µM was -4.17%.
`CC(C)NC(=O)CC1COC2(CCN(Cc3ccco3)CC2)C1` (configuration not stated): the cytotoxicity at 10 µM was -0.567%.
In the case of `CC(C)c1cncnc1-c1cc(F)cc2c1OC(CN)C2` (configuration not stated), the cytotoxicity at 10 µM is -4.02%.
Then `NC(=O)C(NC(=O)COC1CCCCC1)c1ccccc1` (configuration not stated), with -4.65%; and `CC(=O)N1CCN(c2cc(N3CCOCC3)cnn2)CC1`, with -7.09%.
`Cc1csc(N2CCN(C(=O)Cc3cccs3)CC2)n1`: the cytotoxicity at 10 µM is -23.3%.
As for `Cc1cc(C)cc(OCCN(C)Cc2cscn2)c1`, the cytotoxicity at 10 µM stood at 6.56%.
Consider `CNC(=O)c1cccc(CNC(C)c2cc(C)ccc2OC(F)F)c1` (configuration not stated), for which the cytotoxicity at 10 µM was determined as 20.2%.
With `CCCN1CCCC2(CCN(S(=O)(=O)c3cccnc3)C2)C1=O` (configuration not stated) the figure was -2.3%; with `O=C(CCc1nc(Cl)n[nH]1)N1CCC2(CCCNC2=O)C1` (configuration not stated), -6.37%.
For `CC(C)CCCC1CN(C(=O)c2cnc[nH]2)CCO1` (configuration not stated), the cytotoxicity at 10 µM worked out at 2.83%.
For the compound `O=C(c1c[nH]cn1)N1CCOCC2(C1)CN(c1ccccc1)C(=O)CO2` (configuration not stated), the cytotoxicity at 10 µM was -7.27%.
In the case of `Cc1cc(C)c(C(=O)N2CCn3nc(C(=O)NCCN(C)C)cc3C2)[nH]1`, the cytotoxicity at 10 µM is -0.53%.
With `CN1CCN(C(=O)c2cc(C#N)cs2)c2ccccc2C1`, the cytotoxicity at 10 µM is 10.2%.
`Cc1nc(NC(=O)C(C)S(C)(=O)=O)sc1Cc1ccc(F)cc1` (configuration not stated): the cytotoxicity at 10 µM stood at 4.52%.
`Cc1cc(C)c(CNC(=O)NCCCNc2ccccn2)c(=O)[nH]1`: the cytotoxicity at 10 µM is -43%.
As to `CN(Cc1ccsc1)C(=O)CN1CCc2c(ncn2C)C1`, the cytotoxicity at 10 µM is 2.83%.
`Cc1cccc(C)c1OCC(=O)NS(=O)(=O)c1c(C)noc1C`: the cytotoxicity at 10 µM is -2.28%.
As for `COc1c(CNCc2cccnc2N2CCCCC2)c(C)nn1C`, the cytotoxicity at 10 µM is -151%.
